Measurements published in ChEMBL document CHEMBL3826885, “Similarities and differences in affinity and binding modes of tricyclic pyrimido- and pyrazinoxanthines at human and rat adenosine receptors” (Bioorg Med Chem, 2016).

Key:
[1] = target: T1, Adenosine receptor A1 (Rattus norvegicus) (UniProt P25099); assay: Displacement of [3H]CCPA from adenosine receptor A1 in rat brain cortical membranes at 10 uM; assay type: cell membranes; settings: 1 uM, in the assay text read “at 1 uM” for “at 10 uM”
T1 sequence (whole entry): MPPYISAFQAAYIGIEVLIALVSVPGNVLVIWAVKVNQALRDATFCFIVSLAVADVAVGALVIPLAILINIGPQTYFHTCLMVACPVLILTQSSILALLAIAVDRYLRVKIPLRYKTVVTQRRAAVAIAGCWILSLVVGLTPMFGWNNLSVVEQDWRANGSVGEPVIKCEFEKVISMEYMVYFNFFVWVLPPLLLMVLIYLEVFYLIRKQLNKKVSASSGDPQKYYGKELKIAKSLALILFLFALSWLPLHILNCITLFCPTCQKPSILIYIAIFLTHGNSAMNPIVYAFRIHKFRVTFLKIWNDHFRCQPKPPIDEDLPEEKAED
Summary of the method: (§1)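 Native rat receptors: A1 in brain cortical membranes with [3H]CCPA, A2A in brain striatal membranes, from frozen unstripped rat brains. Compounds were first screened at a single high concentration in three independent experiments. Active compounds then had full inhibition curves over at least 3 orders of magnitude of concentration.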

Adenosine receptor A1 = target: T2, Adenosine receptor A1 (Rattus norvegicus, UniProt P25099); assay: Displacement of [3H]CCPA from adenosine receptor A1 in rat brain cortical membranes; assay type: cell membranes
T2 sequence (P25099 whole entry): T1 sequence (whole entry)
Summary of the method: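 Native rat receptors: A1 in brain cortical membranes with [3H]CCPA, A2A in brain striatal membranes, from frozen unstripped rat brains. Compounds were first screened at a single high concentration in three independent experiments.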

[2] = target: Adenosine receptor A2a (Rattus norvegicus) (UniProt P30543); assay: Displacement of [3H]MSX2 from Adenosine receptor A2a in rat brain striatal membranes at 10 uM; assay type: cell membranes; settings: Membrane; summary of the method: as §1
Adenosine receptor A2a = Adenosine receptor A2a (Rattus norvegicus, UniProt P30543); assay: Displacement of [3H]MSX2 from adenosine receptor A2a in rat brain striatal membranes; assay type: cell membranes, Membrane; summary of the method: as §1
Adenosine receptor A3 = target: T3, Adenosine receptor A3 (Homo sapiens, UniProt P0DMS8); assay: Displacement of [3H]PSB-11 from recombinant human adenosine receptor A3 expressed in CHO cell membranes
T3 sequence (P0DMS8 whole entry): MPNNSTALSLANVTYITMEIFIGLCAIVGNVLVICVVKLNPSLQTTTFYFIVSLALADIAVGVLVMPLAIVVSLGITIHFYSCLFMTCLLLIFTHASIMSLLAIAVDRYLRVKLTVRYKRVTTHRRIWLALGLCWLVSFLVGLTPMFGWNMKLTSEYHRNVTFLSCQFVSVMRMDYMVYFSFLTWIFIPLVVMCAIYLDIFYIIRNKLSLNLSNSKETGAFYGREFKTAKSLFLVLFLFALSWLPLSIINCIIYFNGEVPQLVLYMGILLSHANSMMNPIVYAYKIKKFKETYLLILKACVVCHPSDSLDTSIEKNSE

Adenosine receptor A2b = target: T4, Adenosine receptor A2b (Homo sapiens, UniProt P29275); assay: Displacement of [3H]PSB-603 from recombinant human adenosine receptor A2b expressed in CHO cell membranes
T4 sequence (P29275 whole entry): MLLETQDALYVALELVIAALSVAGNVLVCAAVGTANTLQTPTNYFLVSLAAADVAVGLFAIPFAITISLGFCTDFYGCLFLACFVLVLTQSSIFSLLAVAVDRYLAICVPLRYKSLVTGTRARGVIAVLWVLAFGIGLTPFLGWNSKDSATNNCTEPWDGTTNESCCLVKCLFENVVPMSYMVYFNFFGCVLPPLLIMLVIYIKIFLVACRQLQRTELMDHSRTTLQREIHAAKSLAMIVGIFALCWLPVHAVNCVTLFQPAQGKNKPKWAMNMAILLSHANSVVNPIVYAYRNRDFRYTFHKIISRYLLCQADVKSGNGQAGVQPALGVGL
Summary of the method: (§2)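 Membranes came from CHO cells expressing recombinant receptors (human A1, A2A, A2B, A3; rat A2B, A3). Radioligands were [3H]CCPA for A1 and [3H]PSB-11 or [3H]NECA for A3. A single high concentration was screened first, in three experiments for A1/A2A and two for A2B/A3.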

[3] = target: T5, Adenosine receptor A3 (Homo sapiens) (UniProt P0DMS8); assay: Displacement of [3H]PSB11 from recombinant human adenosine receptor A3 expressed in CHO cell membranes at 1 uM
T5 sequence (whole entry): T3 sequence (P0DMS8 whole entry)
Summary of the method: as §2, with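 “A2B/A3. Full inhibition curves spanning at least 3 log units were run for potent compounds.” for “A2B/A3.”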

Sequence of Adenosine receptor A2a (Rattus norvegicus) (P30543 whole entry): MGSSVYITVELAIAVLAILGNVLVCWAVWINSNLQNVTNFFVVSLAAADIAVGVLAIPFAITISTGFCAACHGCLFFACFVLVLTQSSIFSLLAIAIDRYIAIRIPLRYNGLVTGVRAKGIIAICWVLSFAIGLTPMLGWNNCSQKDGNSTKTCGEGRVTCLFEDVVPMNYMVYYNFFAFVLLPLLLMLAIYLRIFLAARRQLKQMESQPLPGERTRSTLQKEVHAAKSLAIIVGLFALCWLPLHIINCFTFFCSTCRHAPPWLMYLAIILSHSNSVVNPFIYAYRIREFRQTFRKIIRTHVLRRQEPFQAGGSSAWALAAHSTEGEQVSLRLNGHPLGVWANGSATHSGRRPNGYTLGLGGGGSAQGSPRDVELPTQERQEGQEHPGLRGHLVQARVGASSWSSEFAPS
Sequence of Adenosine receptor A2a (P30543 whole entry): as above

Work on `Cn1c(=O)c2c(nc3n2CCN(CCc2ccc(O)cc2)C3)n(C)c1=O` yielded an inhibition [1] of 4%, a Ki (Adenosine receptor A1) of over 1000 nM and an inhibition [2] of 35%. It also gave a Ki (Adenosine receptor A2a) of over 10000 nM, a Ki (Adenosine receptor A3) of over 1000 nM and a Ki (Adenosine receptor A2b) of over 1000 nM. It also gave an inhibition [3] of 3%.
